Source: the M2OR odorant receptor database

Legend:
Conditions in all cases: stereoisomer not certain
[1] = target: T1, OR10R2 (Homo sapiens) (UniProt Q8NGX6)
T1 sequence (whole entry): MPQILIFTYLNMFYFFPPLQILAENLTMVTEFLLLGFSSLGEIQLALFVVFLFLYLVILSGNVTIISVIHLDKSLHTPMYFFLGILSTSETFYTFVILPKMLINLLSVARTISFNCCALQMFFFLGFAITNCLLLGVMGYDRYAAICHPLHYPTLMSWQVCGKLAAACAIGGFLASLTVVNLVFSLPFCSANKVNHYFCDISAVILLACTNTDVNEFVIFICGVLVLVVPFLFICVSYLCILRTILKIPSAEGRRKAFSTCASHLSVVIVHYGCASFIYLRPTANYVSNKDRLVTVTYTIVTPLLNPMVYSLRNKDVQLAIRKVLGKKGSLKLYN
Procedure, shortened: (§1)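 Each receptor–molecule pair is labelled responsive or non-responsive (inactive) according to whether the original authors judged the measured signal statistically different from baseline. The data were taken from the main text and supplementary material of published papers and checked for typos and inconsistencies. Assay methods differed by source, with transient luciferase assays in mammalian cell lines being common.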

[2] = target: T2, OR10S1 (Homo sapiens) (UniProt Q8NGN2)
T2 sequence (whole entry): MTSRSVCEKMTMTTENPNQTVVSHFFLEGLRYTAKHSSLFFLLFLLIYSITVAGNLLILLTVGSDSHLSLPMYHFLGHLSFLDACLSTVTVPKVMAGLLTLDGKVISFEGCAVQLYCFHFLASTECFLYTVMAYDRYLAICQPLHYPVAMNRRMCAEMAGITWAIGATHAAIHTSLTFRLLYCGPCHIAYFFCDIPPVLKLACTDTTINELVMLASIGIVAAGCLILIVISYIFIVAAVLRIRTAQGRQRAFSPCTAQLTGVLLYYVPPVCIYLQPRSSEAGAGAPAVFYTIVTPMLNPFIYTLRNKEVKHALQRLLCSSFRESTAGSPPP
Procedure, shortened: as §1

[3] = target: T3, OR10T2 (Homo sapiens) (UniProt Q8NGX3)
T3 sequence (whole entry): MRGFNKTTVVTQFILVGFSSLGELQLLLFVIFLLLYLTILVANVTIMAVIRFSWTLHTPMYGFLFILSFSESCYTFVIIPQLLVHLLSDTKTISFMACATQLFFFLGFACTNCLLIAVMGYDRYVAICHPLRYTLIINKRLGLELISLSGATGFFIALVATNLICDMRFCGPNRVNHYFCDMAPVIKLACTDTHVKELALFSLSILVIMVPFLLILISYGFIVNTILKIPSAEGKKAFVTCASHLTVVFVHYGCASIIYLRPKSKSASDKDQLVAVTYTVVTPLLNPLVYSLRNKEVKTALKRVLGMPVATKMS
Procedure, shortened: as §1

[4] = target: T4, OR10V1 (Homo sapiens) (UniProt Q8NGI7)
T4 sequence (whole entry): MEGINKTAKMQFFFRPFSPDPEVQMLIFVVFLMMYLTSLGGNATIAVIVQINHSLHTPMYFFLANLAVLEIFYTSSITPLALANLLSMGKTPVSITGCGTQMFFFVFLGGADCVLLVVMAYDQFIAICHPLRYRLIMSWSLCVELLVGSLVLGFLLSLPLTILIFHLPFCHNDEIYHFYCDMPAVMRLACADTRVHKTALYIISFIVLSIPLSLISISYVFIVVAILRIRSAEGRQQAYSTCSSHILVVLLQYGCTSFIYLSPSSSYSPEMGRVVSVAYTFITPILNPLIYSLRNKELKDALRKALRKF
Procedure, shortened: as §1

[5] = target: T5, OR10W1 (Homo sapiens) (UniProt Q8NGF6)
T5 sequence (whole entry): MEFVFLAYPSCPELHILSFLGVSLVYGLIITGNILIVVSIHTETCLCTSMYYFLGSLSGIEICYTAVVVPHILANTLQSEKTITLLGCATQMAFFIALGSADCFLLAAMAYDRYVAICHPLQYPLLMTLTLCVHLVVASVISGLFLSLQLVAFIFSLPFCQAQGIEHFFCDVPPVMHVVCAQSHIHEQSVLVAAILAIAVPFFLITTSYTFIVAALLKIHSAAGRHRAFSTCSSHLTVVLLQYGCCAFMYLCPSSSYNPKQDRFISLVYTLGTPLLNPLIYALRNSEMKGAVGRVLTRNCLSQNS
Procedure, shortened: as §1

[6] = target: T6, OR10X1 (Homo sapiens) (UniProt Q8NGY0)
T6 sequence (whole entry): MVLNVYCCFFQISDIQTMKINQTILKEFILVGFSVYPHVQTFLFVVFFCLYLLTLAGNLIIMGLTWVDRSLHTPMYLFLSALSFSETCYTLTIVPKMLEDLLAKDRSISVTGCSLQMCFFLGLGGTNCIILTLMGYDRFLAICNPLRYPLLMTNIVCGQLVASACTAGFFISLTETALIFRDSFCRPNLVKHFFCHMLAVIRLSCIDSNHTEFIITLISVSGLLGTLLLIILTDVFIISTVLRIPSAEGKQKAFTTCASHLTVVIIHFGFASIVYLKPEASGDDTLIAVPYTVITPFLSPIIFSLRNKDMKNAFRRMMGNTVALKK
Procedure, shortened: as §1

[7] = target: T7, OR10Z1 (Homo sapiens) (UniProt Q8NGY1)
T7 sequence (whole entry): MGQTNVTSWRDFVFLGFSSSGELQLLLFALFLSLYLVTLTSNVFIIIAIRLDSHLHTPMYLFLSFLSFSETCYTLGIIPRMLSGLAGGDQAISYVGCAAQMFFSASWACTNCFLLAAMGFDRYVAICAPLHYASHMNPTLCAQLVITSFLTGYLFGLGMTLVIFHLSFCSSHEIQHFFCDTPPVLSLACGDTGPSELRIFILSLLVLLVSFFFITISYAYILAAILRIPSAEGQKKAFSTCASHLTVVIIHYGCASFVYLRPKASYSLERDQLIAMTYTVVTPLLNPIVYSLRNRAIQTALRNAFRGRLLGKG
Procedure, shortened: as §1

[8] = target: T8, OR11A1 (Homo sapiens) (UniProt Q9GZK7)
T8 sequence (whole entry): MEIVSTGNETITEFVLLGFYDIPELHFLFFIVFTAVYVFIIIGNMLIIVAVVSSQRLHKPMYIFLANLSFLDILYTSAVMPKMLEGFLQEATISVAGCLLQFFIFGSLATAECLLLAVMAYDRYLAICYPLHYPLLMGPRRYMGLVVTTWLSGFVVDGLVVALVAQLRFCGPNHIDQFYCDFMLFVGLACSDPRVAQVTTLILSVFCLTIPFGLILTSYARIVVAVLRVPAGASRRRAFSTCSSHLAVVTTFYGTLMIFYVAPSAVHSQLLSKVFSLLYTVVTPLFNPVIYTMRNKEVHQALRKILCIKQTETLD
Procedure, shortened: as §1

[9] = target: T9, OR11G2 (Homo sapiens) (UniProt Q8NGC1)
T9 sequence (whole entry): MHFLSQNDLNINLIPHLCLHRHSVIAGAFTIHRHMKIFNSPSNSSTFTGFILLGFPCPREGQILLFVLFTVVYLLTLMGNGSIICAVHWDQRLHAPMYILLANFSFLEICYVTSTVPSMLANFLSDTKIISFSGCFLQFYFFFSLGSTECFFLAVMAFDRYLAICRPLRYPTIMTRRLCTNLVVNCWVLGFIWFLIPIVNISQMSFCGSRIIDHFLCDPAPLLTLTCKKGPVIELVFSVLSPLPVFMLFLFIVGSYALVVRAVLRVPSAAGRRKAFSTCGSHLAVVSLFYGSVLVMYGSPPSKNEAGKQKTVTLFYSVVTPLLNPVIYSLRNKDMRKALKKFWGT
Procedure, shortened: as §1

[10] = target: T10, OR11H1 (Homo sapiens) (UniProt Q8NG94)
T10 sequence (whole entry): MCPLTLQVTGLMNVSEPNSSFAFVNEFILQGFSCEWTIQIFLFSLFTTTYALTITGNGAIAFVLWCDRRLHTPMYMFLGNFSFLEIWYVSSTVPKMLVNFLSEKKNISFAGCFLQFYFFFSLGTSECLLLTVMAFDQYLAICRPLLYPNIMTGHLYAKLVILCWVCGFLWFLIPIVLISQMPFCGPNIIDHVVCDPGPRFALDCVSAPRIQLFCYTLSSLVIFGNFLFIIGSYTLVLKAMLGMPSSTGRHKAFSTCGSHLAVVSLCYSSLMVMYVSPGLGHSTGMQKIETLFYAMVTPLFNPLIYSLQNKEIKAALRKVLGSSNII
Procedure, shortened: as §1

Measured: odorant receptor agonist call;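 further: active if original authors judged signal statistically different from baseline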

CC(CO)CS (stereo not given)
inactive: [1] | [2] | [3] | [4] | [5] | [6] | [7] | [8] | [9] | [10]
